Experimental data gathered from unrelated publications.
Protocols differ between the studies behind these lines.
Target: Serine/threonine-protein kinase MRCK alpha (CDC42BPA, Homo sapiens, UniProt Q5VT25)

| Structure (SMILES) | test | conditions | remaining binding [%] |
| --- | --- | --- | --- |
| CN1CCN(c2cnc3c(C4CCN(C(=O)c5ccc(OC(F)(F)F)cc5N)CC4)ncnc3c2)CC1 | cell-free assay, competition with immobilised ligand | 1 µM | 100 |
| c1cncc(-c2cccc(Nc3nccc(NC4CCCCC4)n3)c2)c1 | binding, competition with immobilised ligand | 10 µM | 100 |
| O=C(c1ccc(Nc2ncc(Cl)c(-c3ccc(Cl)s3)n2)cc1)N1CCC(N2CCCC2)CC1 | binding, competition with immobilised ligand | 1 µM | 53 |
| Cc1cc(NC(=O)c2cccc(S(F)(F)(F)(F)F)c2)cc(-n2ccn3nc(-c4cccnc4)cc23)c1 | cell-free assay, competition with immobilised ligand | 1 µM | 88.5 |
| N[C@@H]1CCN(c2nccc(-c3cnn4ncccc34)n2)C1 | binding | 1 µM | 100 |
| COc1ncc2cc3ccccc3nc2c1C#N | cell-free assay, competition with immobilised ligand | 5 µM | 100 |
| C[C@H]1CCN(c2nccc(-c3cnn4ncccc34)n2)C1 | binding | 1 µM | 98 |
| CNC(=O)[C@@H]1CC[C@@H](n2c(-c3ccc4cnccc4c3)nc3ccc(C(=O)NCc4cccc(C(N)=O)c4)cc32)C1 | binding, competition with immobilised ligand | 1 µM | 100 |
| O=C(Nc1cccnn1)N1CCC(=Cc2cccc(Oc3ccc(C(F)(F)F)cn3)c2)CC1 | cell-free assay, competition with immobilised ligand | 1 µM | 95 |
| CC1CCCN1c1nccc(-c2cnn3ncccc23)n1 (stereo not shown) | binding | 1 µM | 100 |
| C[C@@]1(Cc2ccc(C#N)cc2)C(=O)N(c2cc(Cl)cc(Cl)c2)c2ncc(C(=O)NC3(c4nc(C5CCC5)no4)CC3)n21 | cell-free assay, competition with immobilised ligand | 1 µM | 100 |
| CN(C)c1ncc(F)c(-c2cnn3ncccc23)n1 | binding | 1 µM | 100 |
| O=C(NCCCN1CCOCC1)c1ccc(Nc2nccc(-c3cc4ccccc4s3)n2)cc1 | binding, competition with immobilised ligand | 1 µM | 72 |
| COc1cnc(Nc2cccc(S(N)(=O)=O)c2)nc1N1CCN(c2ccccc2)CC1 | binding, competition with immobilised ligand | 1 µM | 97 |
| c1cnn2ncc(-c3ccnc(N4CCC45COC5)n3)c2c1 | binding | 1 µM | 100 |
| O=C(NCC1CCOCC1)c1n[nH]cc1NC(=O)c1c(F)cccc1F | binding, competition with immobilised ligand | 1 µM | 100 |
| O=C1CCc2cc(Nc3cc(OC4CCOCC4)c([N+](=O)[O-])cc3Cl)ccc2N1 | cell-free assay, competition with immobilised ligand | 1 µM | 91 |
| Cc1cnc(Nc2ccc(C(=O)N3CCC(N4CCCC4)CC3)cc2)nc1-c1cc2ccccc2s1 | binding, competition with immobilised ligand | 1 µM | 10 |
| CN(C)CC#Cc1ccc(OCCCc2sc(N3CCc4cccc(C(=O)Nc5nc6ccccc6s5)c4C3)nc2C(=O)O)c(F)c1 | cell-free assay, competition with immobilised ligand | 1 µM | 97 |
| Cc1cnn2ncc(-c3ccnc(N(C)C)n3)c2c1 | binding | 1 µM | 87 |
| CS(=O)(=O)N1CCCC(NC(=O)[C@H](CCC2CCCCC2)NC(=O)c2ccc(CNc3ncnc4c3nnn4-c3ccccc3)cc2)C1 (stereo partly shown) | cell-free assay, competition with immobilised ligand | 0.1 µM | 100 |
| COc1ccnn2ncc(-c3ccnc(N(C)C)n3)c12 | binding | 1 µM | 100 |
